This note sets out measurements from publication PMC3946992 (Journal of molecular biology, 2013).

Structures are written as SMILES. Substitutions are numbered along the chain they refer to.

Test in all cases: isothermal titration calorimetry
Type in all cases: binding
(In general: ITC needs no label: the signal is the heat of the interaction.)

One assay deals with T1, p48/p58 (Homo sapiens, UniProt P49642).
T1 sequence (P49642 1-420): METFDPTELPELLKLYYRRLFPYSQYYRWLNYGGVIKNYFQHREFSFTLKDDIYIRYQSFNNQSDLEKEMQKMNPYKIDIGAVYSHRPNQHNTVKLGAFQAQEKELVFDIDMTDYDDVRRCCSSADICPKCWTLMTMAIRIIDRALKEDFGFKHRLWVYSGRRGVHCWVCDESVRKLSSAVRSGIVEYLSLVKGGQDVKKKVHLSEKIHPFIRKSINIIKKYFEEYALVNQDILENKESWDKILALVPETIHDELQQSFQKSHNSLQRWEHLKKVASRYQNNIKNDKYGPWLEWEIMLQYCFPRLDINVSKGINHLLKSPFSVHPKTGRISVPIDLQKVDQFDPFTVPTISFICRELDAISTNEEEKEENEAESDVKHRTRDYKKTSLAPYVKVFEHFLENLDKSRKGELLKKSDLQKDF
T1 sequence (P49643 1-509 partner): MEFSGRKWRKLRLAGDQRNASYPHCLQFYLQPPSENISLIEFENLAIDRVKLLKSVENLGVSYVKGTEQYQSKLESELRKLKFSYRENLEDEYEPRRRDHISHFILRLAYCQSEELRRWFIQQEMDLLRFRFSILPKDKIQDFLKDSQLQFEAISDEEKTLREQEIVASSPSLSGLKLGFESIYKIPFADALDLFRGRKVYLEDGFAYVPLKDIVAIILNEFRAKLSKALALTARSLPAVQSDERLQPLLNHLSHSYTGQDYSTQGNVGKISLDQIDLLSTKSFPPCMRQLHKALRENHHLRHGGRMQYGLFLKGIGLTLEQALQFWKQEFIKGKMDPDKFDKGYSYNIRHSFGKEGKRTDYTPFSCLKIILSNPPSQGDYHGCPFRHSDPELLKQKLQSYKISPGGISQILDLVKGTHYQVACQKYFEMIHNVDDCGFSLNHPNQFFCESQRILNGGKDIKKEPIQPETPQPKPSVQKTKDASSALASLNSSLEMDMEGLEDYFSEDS
A digest of the protocol:
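Recombinant human p48/p58 primase heterodimer is exchanged into 20 mM HEPES pH 7.2, 100 mM NaCl. Protein at 20–30 μM, pre-mixed with 3-fold molar excess MnCl2, is titrated by ITC with 400 μM nucleotide (UTP) in an initial injection plus 28 further injections. Kd comes from fitting a single-site binding model by nonlinear least squares, ± standard deviation.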

The target in assay [1] is T2, p48 (Homo sapiens, UniProt P49642).
T2 sequence (P49642 1-420): T1 sequence (P49642 1-420)
A digest of the protocol:
(§1)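 Recombinant human p48 (full length, site-directed point mutants, or residues 1–408 lacking 360–379) is His-tagged in E. coli BL21(DE3), tag-cleaved with H3C protease, then purified by nickel, heparin and S200 chromatography. Protein at 20–30 μM is put in 20 mM HEPES pH 7.2, 100 mM NaCl with 3-fold molar excess MnCl2 and titrated with 400 μM UTP (1 initial plus 28 injections). Kd comes from a single-site nonlinear least-squares fit, ± standard deviation.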

The target in assay [2] is T3, p48 (Homo sapiens, UniProt P49642, H315A).
T3 sequence (P49642 1-420 H315A): T1 sequence (P49642 1-420) with H315A
A digest of the protocol: as §1

The target of assay [3] is T4, p48 (Homo sapiens, UniProt P49642, D306N).
T4 sequence (P49642 1-420 D306N): T1 sequence (P49642 1-420) with D306N
A digest of the protocol:
as §1

A further assay addresses T5, p48ΔL (Homo sapiens, UniProt P49642, DEL360-379).
T5 sequence (P49642 with tags, fused parts or gaps DEL360-379): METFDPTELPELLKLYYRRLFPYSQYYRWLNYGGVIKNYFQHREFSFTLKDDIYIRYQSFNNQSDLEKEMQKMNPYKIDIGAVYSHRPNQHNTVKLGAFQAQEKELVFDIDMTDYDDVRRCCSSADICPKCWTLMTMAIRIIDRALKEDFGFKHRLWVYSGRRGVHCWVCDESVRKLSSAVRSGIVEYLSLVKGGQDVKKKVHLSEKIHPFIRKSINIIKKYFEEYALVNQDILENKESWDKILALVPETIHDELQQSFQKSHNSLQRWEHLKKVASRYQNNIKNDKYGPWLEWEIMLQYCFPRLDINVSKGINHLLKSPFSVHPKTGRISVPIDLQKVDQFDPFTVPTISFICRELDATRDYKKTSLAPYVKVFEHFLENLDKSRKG
The procedure, abridged: as §1

Assay [4] addresses T6, p48 (Homo sapiens, UniProt P49642, D111N).
T6 sequence (P49642 1-420 D111N): T1 sequence (P49642 1-420) with D111N
The procedure, abridged:
as §1

The target of assay [5] is T7, p48 (Homo sapiens, UniProt P49642, D109N).
T7 sequence (P49642 1-420 D109N): T1 sequence (P49642 1-420) with D109N
The procedure, abridged:
as §1

In assay [6] the target is T8, p48 (Homo sapiens, UniProt P49642, K318A).
T8 sequence (P49642 1-420 K318A): T1 sequence (P49642 1-420) with K318A
A digest of the protocol:
as §1

In the case of `O=c1ccn([C@@H]2O[C@H](COP(=O)(O)OP(=O)(O)OP(=O)(O)O)[C@@H](O)[C@H]2O)c(=O)[nH]1` [UTP], the Kd on p48/p58 turned out to be 20 µM; on p48 [1], 11 µM; at p48 [2] it was 22 µM; at p48 [3], 48 µM; at p48ΔL, 12.5 ± 0.72 µM; at p48 [4], 54 µM. The Kd on p48 [5] worked out at 74 µM; on p48 [6], 49 µM.
`Nc1ccn([C@@H]2O[C@H](COP(=O)(O)OP(=O)(O)OP(=O)(O)O)[C@@H](O)[C@H]2O)c(=O)n1` [CTP] gave a dissociation constant Kd at p48 [1] of 15 µM.
The same measure, in the same setting: for `Nc1nc2c(ncn2[C@@H]2O[C@H](COP(=O)(O)OP(=O)(O)OP(=O)(O)O)[C@@H](O)[C@H]2O)c(=O)[nH]1` [GTP] the value was 13 µM; for `Nc1ncnc2c1ncn2[C@@H]1O[C@H](COP(=O)(O)OP(=O)(O)OP(=O)(O)O)[C@@H](O)[C@H]1O` [ATP], 13 µM.

In general, Kd refers to the free concentration of one partner at which half of the binding sites on the other are occupied at equilibrium, for simple one-to-one binding. High values mean weaker binding, low ones tighter binding.
